Published values gathered from unrelated publications.
Each line is one published result; the experiments were not run side by side. Converted amounts (≈) assume the structure as drawn.

With `Cc1cccc(CSc2nccc(OCCOc3cc(=O)oc4ccccc34)n2)c1` the inhibition was 58.1% (Human coronavirus 229E; cytopathic effect; A549; 25 µM).
For `NC(=O)c1ncn([C@@H]2O[C@H](CO)[C@@H](O)[C@H]2O)n1`, the IC50 was 25.1 µM (Human coronavirus 229E; viral replication; Huh7.5).
`O=C(Cc1ccc2ccccc2c1)N[C@@H](Cc1ccccc1)C(=O)N[C@@H](Cc1ccccc1)C(=O)N[C@H](Cc1ccc(OP(=O)(O)O)cc1)C(=O)O` gave an IC50 of 428 µM (HeLa; cell growth or viability, MTT; 48 h).
The inhibition of `Nc1ncnc2c([C@@H]3N[C@H](CO)[C@@H](O)[C@H]3O)c[nH]c12` is reported as 0% (Japanese encephalitis virus; viral replication, inhibitor; Vero 76; 0.1 µM).
With `O=c1cc(OCCCOc2ccnc(SCc3ccc(F)cc3)n2)c2cc(F)ccc2o1` the inhibition was 65.8% (Human coronavirus 229E; cytopathic effect; A549; 25 µM).
For `CC1(C)C=Cc2cc(/C=C/C(=O)Nc3ccccc3)ccc2O1`, the viability was 73% (rat Primary cortical neuron; cell growth or viability, MTT; 1 µM, 12 h).
For `CC(C)C[C@H](NC(=O)[C@@H](NC(=O)N[C@@H](Cc1ccccc1)C(=O)O)[C@@H]1CCN=C(N)N1)C(=O)N[C@H](C=O)Cc1ccccc1`, the IC50 was 23.7 µM (Human coronavirus 229E; viral replication; Huh7.5).
`CCCC(=O)CP(=O)(O)O` has an MIC of > 200 µg/mL (Enterococcus faecalis; microbial growth; ATCC33186).
`CCC(CC)COC(=O)[C@H](C)N[P@](=O)(OC[C@H]1O[C@@](C#N)(c2ccc3c(N)ncnn23)[C@H](O)[C@@H]1O)Oc1ccccc1` gave an IC50 of 0.11 µM (Human coronavirus 229E; viral replication; Calu-3).
The MIC of `CCCCCCCCCCCCCCCC(=O)NP(=O)(O)O` is reported as 200 µg/mL (≈ 596 µM) (Enterococcus faecalis; microbial growth; ATCC33186).
With `CC1(C)C=Cc2cc(C(CC(=O)Nc3ccccc3)Nc3ccccc3)ccc2O1` (centres unmarked) the viability was > 80% (rat Primary cortical neuron; cell growth or viability, MTT; 1 µM, 12 h).
For `O=C(CCCCCCCCCCOc1ccccc1)CP(=O)(O)O`, the MIC was 50 µg/mL (≈ 140 µM) (Enterococcus faecalis; microbial growth; ATCC33186).
For `COc1ccc(NC(=O)/C=C/c2ccc3c(c2)C=CC(C)(C)O3)cc1`, the viability was 87% (rat Primary cortical neuron; cell growth or viability, MTT; 1 µM, 12 h).
`CCCCCCCC/C=C\CCCCCCCCNC(=O)CP(=O)(O)O` has an MIC of 50 µg/mL (≈ 128 µM) (Enterococcus faecalis; microbial growth; ATCC33186).
The IC50 of `CC[C@@]1(O)C[C@H](O[C@H]2C[C@H](N(C)C)[C@H](O[C@H]3C[C@H](O)[C@H](O[C@H]4CCC(=O)[C@H](C)O4)[C@H](C)O3)[C@H](C)O2)c2c(cc3c(c2O)C(=O)c2c(O)cccc2C3=O)[C@H]1C(=O)OC` is reported as 2.34 µM (Human coronavirus 229E; viral replication; Calu-3).
With `CCOC(=O)C1=C[C@@H](OC(CC)CC)[C@H](NC(C)=O)[C@@H](N)C1` the inhibition was 72.8% (Human coronavirus 229E; cytopathic effect; A549; 50 µM).
For `CCCCCCCC(=O)NP(=O)(O)O`, the MIC was > 200 µg/mL (Enterococcus faecalis; microbial growth; ATCC33186).
